# According to ChEMBL document CHEMBL1781989, “Novel β-carboline-tripeptide conjugates attenuate mesenteric ischemia/reperfusion injury in the rat” (2011):
# Non-standard residues stand in square brackets, D forms with d. Residues, ends and D or L forms follow the SMILES beside them. Tpi = O=C(O)[C@@H]1Cc2c([nH]c3ccccc23)CN1
# Tests used:
# Mus musculus [1] = experiment: Analgesic activity in ICR mouse assessed as increase in pain threshold at 0.15 mmol/kg, po after 90 mins by tail flick method (reference value: 7.53 +/- 11.54 %); type: functional
# Mus musculus [2] = experiment: Analgesic activity in ICR mouse assessed as increase in pain threshold at 0.15 mmol/kg, po after 180 mins by tail flick method (reference value: 8.75 +/- 9.73 %); type: functional
# Mus musculus [3] = experiment: Analgesic activity in ICR mouse assessed as increase in pain threshold at 0.15 mmol/kg, po after 120 mins by tail flick method (reference value: 8.09 +/- 13.28 %); type: functional
# Mus musculus [4] = experiment: Analgesic activity in ICR mouse assessed as increase in pain threshold at 0.15 mmol/kg, po after 30 mins by tail flick method (reference value: 5.03 +/- 10.26 %); type: functional
# Mus musculus [5] = experiment: Analgesic activity in ICR mouse assessed as increase in pain threshold at 0.15 mmol/kg, po after 150 mins by tail flick method (reference value: 9.02 +/- 12.19 %); type: functional
# Mus musculus [6] = experiment: Analgesic activity in ICR mouse assessed as increase in pain threshold at 0.15 mmol/kg, po after 60 mins by tail flick method (reference value: 7.45 +/- 8.03 %); type: functional
# Mus musculus [7] = experiment: Antiinflammatory activity in po dosed ICR mouse assessed as inhibition of xylene-induced ear edema administered 30 mins before xylene challenge measured after 2 hrs; type: functional, organism-based
# Summary of the method: (§1)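 Male ICR mice (20 ± 2 g), randomised to test, vehicle (CMC) and aspirin (10 mg/kg oral) groups. Test agents given orally as CMC suspension. After 30 min, 0.03 mL xylene applied to both faces of the right ear, left ear as control. At 2 h mice were killed and 7 mm ear punches weighed. Edema is the right-minus-left weight, and inhibition is taken against vehicle.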
# Mus musculus [8] = experiment: Antiinflammatory activity in ICR mouse assessed as inhibition of xylene-induced ear edema at 0.05 mmol/kg, po administered 30 mins before xylene challenge measured after 2 hrs relative to control; type: functional; summary of the method: as §1
# Mus musculus [9] = experiment: Antiinflammatory activity in ICR mouse assessed as inhibition of xylene-induced ear edema at 0.10 mmol/kg, po administered 30 mins before xylene challenge measured after 2 hrs relative to control; type: functional; summary of the method: as §1
# Mus musculus [10] = experiment: Antiinflammatory activity in ICR mouse assessed as inhibition of xylene-induced ear edema at 0.15 mmol/kg, po administered 30 mins before xylene challenge measured after 2 hrs relative to control; type: functional; summary of the method: as §1
Compound,Activity (Mus musculus [1]) [%],Activity (Mus musculus [2]) [%],Activity (Mus musculus [3]) [%],Activity (Mus musculus [4]) [%],Activity (Mus musculus [5]) [%],Activity (Mus musculus [6]) [%],inhibition (Mus musculus [7]),inhibition in vivo at 50 µmol/kg (Mus musculus [8]) [%],inhibition in vivo at 100 µmol/kg (Mus musculus [9]) [%],inhibition in vivo at 150 µmol/kg (Mus musculus [10]) [%]
CC(C)C[C@H](N)C(=O)N[C@@H](Cc1ccccc1)C(=O)N[C@@H](Cc1c[nH]c2ccccc12)C(=O)O (H-Leu-Phe-Trp-OH),20.13,7.98,18.92,25.38,9.77,28.79,–,–,–,–
NCCCC[C@H](N)C(=O)N[C@@H](Cc1ccccc1)C(=O)N[C@@H](Cc1c[nH]c2ccccc12)C(=O)O (H-Lys-Phe-Trp-OH),23.47,8.41,20.14,20.16,11.23,25.43,–,–,–,–
C[C@H](NC(=O)[C@@H]1Cc2c([nH]c3ccccc23)CN1)C(=O)N[C@@H](Cc1ccccc1)C(=O)N[C@@H](Cc1c[nH]c2ccccc12)C(=O)O (H-[Tpi]AFW-OH),46.48,19.22,42.03,37.58,28.79,48.23,Dose-dependent effect,32.6,44.8,52.7
O=C(O)C[C@H](NC(=O)[C@@H]1Cc2c([nH]c3ccccc23)CN1)C(=O)N[C@@H](Cc1ccccc1)C(=O)N[C@@H](Cc1c[nH]c2ccccc12)C(=O)O (H-[Tpi]DFW-OH),34.55,18.77,40.67,22.17,13.54,28.12,–,–,–,40
O=C(O)CC[C@H](NC(=O)[C@@H]1Cc2c([nH]c3ccccc23)CN1)C(=O)N[C@@H](Cc1ccccc1)C(=O)N[C@@H](Cc1c[nH]c2ccccc12)C(=O)O (H-[Tpi]EFW-OH),29.25,12.32,39.23,18.24,12.25,17.23,–,–,–,28.4
O=C(O)[C@H](Cc1c[nH]c2ccccc12)NC(=O)[C@H](Cc1ccccc1)NC(=O)[C@H](Cc1ccccc1)NC(=O)[C@@H]1Cc2c([nH]c3ccccc23)CN1 (H-[Tpi]FFW-OH),40.56,15.32,45.46,31.34,21.12,37.2,–,–,–,48.2
O=C(CNC(=O)[C@@H]1Cc2c([nH]c3ccccc23)CN1)N[C@@H](Cc1ccccc1)C(=O)N[C@@H](Cc1c[nH]c2ccccc12)C(=O)O (H-[Tpi]GFW-OH),46.45,14.36,49.09,10.36,22.37,40.78,–,–,–,37.5
O=C(O)[C@H](Cc1c[nH]c2ccccc12)NC(=O)[C@H](Cc1ccccc1)NC(=O)[C@H](Cc1cnc[nH]1)NC(=O)[C@@H]1Cc2c([nH]c3ccccc23)CN1 (H-[Tpi]HFW-OH),22.23,13.29,39.38,37.25,24.33,32.19,–,–,–,57.6
CC[C@H](C)[C@H](NC(=O)[C@@H]1Cc2c([nH]c3ccccc23)CN1)C(=O)N[C@@H](Cc1ccccc1)C(=O)N[C@@H](Cc1c[nH]c2ccccc12)C(=O)O (H-[Tpi]IFW-OH),41.23,16.13,27.32,33.01,15.25,38.01,–,–,–,56.4
NC(=O)C[C@H](NC(=O)[C@@H]1Cc2c([nH]c3ccccc23)CN1)C(=O)N[C@@H](Cc1ccccc1)C(=O)N[C@@H](Cc1c[nH]c2ccccc12)C(=O)O (H-[Tpi]NFW-OH),34.56,19.45,39.25,21.24,22.12,45.23,–,–,–,55.8
O=C(O)[C@H](Cc1c[nH]c2ccccc12)NC(=O)[C@H](Cc1ccccc1)NC(=O)[C@@H]1CCCN1C(=O)[C@@H]1Cc2c([nH]c3ccccc23)CN1 (H-[Tpi]PFW-OH),21.35,15.68,18.79,23.17,25.05,49.74,–,–,–,47.3
NC(=O)CC[C@H](NC(=O)[C@@H]1Cc2c([nH]c3ccccc23)CN1)C(=O)N[C@@H](Cc1ccccc1)C(=O)N[C@@H](Cc1c[nH]c2ccccc12)C(=O)O (H-[Tpi]QFW-OH),51.25,22.45,32.33,41.83,18.32,47.33,–,–,–,42.4
N=C(N)NCCC[C@H](NC(=O)[C@@H]1Cc2c([nH]c3ccccc23)CN1)C(=O)N[C@@H](Cc1ccccc1)C(=O)N[C@@H](Cc1c[nH]c2ccccc12)C(=O)O (H-[Tpi]RFW-OH),46.08,21.55,37.12,38.16,29.38,35.13,Dose-dependent effect,11.3,26.5,57
O=C(O)[C@H](Cc1c[nH]c2ccccc12)NC(=O)[C@H](Cc1ccccc1)NC(=O)[C@H](CO)NC(=O)[C@@H]1Cc2c([nH]c3ccccc23)CN1 (H-[Tpi]SFW-OH),44.13,25.07,38.45,30.56,26.47,42.32,–,–,–,45.7
C[C@@H](O)[C@H](NC(=O)[C@@H]1Cc2c([nH]c3ccccc23)CN1)C(=O)N[C@@H](Cc1ccccc1)C(=O)N[C@@H](Cc1c[nH]c2ccccc12)C(=O)O (H-[Tpi]TFW-OH),40.36,19.25,42.43,30.75,23.19,38.2,–,–,–,50.6
CC(C)[C@H](NC(=O)[C@@H]1Cc2c([nH]c3ccccc23)CN1)C(=O)N[C@@H](Cc1ccccc1)C(=O)N[C@@H](Cc1c[nH]c2ccccc12)C(=O)O (H-[Tpi]VFW-OH),47.36,16.03,35.79,39.47,25.88,45.77,–,–,–,43.6
O=C(O)[C@H](Cc1c[nH]c2ccccc12)NC(=O)[C@H](Cc1ccccc1)NC(=O)[C@H](Cc1c[nH]c2ccccc12)NC(=O)[C@@H]1Cc2c([nH]c3ccccc23)CN1 (H-[Tpi]WFW-OH),35.19,14.23,28.55,35.05,16.69,36.45,–,–,–,51.5
O=C(O)[C@H](Cc1c[nH]c2ccccc12)NC(=O)[C@H](Cc1ccccc1)NC(=O)[C@H](Cc1ccc(O)cc1)NC(=O)[C@@H]1Cc2c([nH]c3ccccc23)CN1 (H-[Tpi]YFW-OH),43.23,20.94,30.25,35.75,28.87,41.18,Dose-dependent effect,16.2,32.9,50.9
CC(=O)Oc1ccccc1C(=O)O [ASPIRIN],41.23,21.72,33.24,32.85,30.41,38.45,–,–,–,–
